Calls of active or inactive are those of the source. The calls are words filed in the database; no cut-off is given here.
Tests used:
[1] = biological target: T1, Prostaglandin E synthase (Homo sapiens, UniProt O14684); assay: Inhibition of mPGES1-mediated PGE2 production in microsomes of IL-1beta stimulated human A549 cells preincubated for 15 mins by RP-HPLC analysis; type: cell-based
T1 sequence (O14684 whole entry): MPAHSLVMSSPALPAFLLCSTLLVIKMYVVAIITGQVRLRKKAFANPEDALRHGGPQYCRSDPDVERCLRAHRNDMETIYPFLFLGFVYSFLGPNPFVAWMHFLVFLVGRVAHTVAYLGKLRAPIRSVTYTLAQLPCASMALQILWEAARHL
Method in brief: (§1)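 mPGES-1 source: microsomes of A549 cells treated 48 h with IL-1β 2 ng/mL, at 25−50 μg protein/mL in 0.1 M potassium phosphate pH 7.4 with 2.5 mM glutathione. Compound preincubation 15 min at 4 °C; PGH2 (20 μM final) for 1 min; FeCl2/citric acid stop with 11β-PGE2 internal standard. PGE2 by RP-HPLC.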

[2] = biological target: T2, Prostaglandin E synthase (Homo sapiens) (UniProt O14684); assay: Inhibition of mPGES1-mediated PGE2 formation in LPS-stimulated human monocytes preincubated for 15 mins before arachidonic acid substrate addition measured after 30 mins by UPLC-MS/MS analysis; type: cell-based
T2 sequence (whole entry): T1 sequence (O14684 whole entry)
Method in brief: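 Fresh human monocytes (adherence-isolated, >85% CD14+; 5 × 10⁶/well) primed with LPS 1 μg/mL for 24 h. Washed, 15 min preincubation, then 2.5 μM A23187 plus 20 μM arachidonic acid for 30 min. Eicosanoids extracted and measured by UPLC-MS/MS, normalized to PGB1 as relative intensities. Two to three independent experiments.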

[3] = biological target: T3, Polyunsaturated fatty acid 5-lipoxygenase (Homo sapiens, UniProt P09917); assay: Inhibition of human recombinant 5-LO expressed in Escherichia coli Bl21 (DE3) using arachidonic acid as substrate preincubated for 10 mins measured after 10 mins by RP-HPLC analysis
T3 sequence (P09917 whole entry): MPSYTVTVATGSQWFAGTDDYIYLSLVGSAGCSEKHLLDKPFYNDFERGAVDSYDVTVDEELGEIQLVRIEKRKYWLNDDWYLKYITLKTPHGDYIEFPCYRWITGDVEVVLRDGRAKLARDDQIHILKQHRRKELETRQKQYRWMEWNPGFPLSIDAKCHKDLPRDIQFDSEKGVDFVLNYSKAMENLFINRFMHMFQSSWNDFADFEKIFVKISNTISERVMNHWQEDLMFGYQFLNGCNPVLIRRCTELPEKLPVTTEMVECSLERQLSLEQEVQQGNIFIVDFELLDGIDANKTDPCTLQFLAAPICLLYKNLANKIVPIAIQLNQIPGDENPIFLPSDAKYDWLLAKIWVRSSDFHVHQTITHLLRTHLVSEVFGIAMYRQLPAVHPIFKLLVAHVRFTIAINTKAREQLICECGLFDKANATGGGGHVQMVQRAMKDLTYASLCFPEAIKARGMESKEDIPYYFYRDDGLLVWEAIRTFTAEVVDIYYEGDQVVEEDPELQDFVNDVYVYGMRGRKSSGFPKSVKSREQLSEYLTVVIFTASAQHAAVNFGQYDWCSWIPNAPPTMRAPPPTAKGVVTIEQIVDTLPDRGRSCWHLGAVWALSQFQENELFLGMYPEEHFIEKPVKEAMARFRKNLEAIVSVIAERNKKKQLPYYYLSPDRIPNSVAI
Method in brief: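 5-LO expressed from pT3-5LO in E. coli BL21(DE3), semi-purified on ATP-agarose, diluted in PBS with 1 mM EDTA and 1 mM ATP. Preincubated with compound 10 min at 4 °C, then 30 s at 37 °C. Started with 2 mM CaCl2 plus 20 μM arachidonic acid; 10 min at 37 °C; ice-cold methanol stop. Three to four experiments.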

[4] = biological target: T4, Polyunsaturated fatty acid lipoxygenase ALOX12 (Homo sapiens) (UniProt P18054); assay: Inhibition of 12-LO in human neutrophils assessed as residual activity relative to control; settings: values are per cent of control
T4 sequence (whole entry): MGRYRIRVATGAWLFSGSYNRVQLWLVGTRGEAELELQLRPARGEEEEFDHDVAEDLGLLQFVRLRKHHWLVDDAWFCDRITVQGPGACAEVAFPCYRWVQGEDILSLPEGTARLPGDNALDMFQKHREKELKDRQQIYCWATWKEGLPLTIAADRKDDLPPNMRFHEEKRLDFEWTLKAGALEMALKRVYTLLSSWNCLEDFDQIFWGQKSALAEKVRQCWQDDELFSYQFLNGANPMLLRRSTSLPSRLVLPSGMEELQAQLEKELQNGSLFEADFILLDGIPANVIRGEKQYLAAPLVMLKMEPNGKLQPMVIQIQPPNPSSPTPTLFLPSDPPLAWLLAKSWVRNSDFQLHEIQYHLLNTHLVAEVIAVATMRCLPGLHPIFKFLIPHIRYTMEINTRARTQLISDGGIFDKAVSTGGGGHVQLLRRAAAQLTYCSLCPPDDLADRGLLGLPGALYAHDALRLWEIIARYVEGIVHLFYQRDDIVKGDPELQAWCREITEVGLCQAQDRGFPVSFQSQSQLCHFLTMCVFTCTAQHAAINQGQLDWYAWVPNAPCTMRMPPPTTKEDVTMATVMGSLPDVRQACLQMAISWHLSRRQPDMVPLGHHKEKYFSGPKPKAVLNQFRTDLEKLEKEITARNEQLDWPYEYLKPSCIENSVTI

[5] = biological target: T2, Prostaglandin E synthase (Homo sapiens); assay: Inhibition of mPGES1-mediated PGE2 production in microsomes of IL-1beta stimulated human A549 cells assessed as residual activity preincubated at 10 uM for 15 mins by RP-HPLC analysis relative to control; type: cell-based; method in brief: as §1
[6] = biological target: T3, Polyunsaturated fatty acid 5-lipoxygenase; assay: Inhibition of 5-LO in human neutrophils using arachidonic acid as substrate preincubated for 15 mins measured after 10 mins by HPLC analysis
Method in brief: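 Fresh human neutrophils, 1 × 10⁷/mL in PBS pH 7.4 with 1 mM CaCl2 and 1 mg/mL glucose, preincubated 15 min at 37 °C. LTB4, its all-trans isomers and 5-H(P)ETE by HPLC.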

[7] = Aqueous stability of the compound in at 2 uM in 10 mM aqueous ammonium bicarbonate at pH 7.9 assessed as formation of trans-6-(4'-hydroxy-3'-methoxyphenyl)-2,4-dioxo-5-hexenal measured as residual amount of compound by reversed phase liquid chromatography-coupled mass spectrometry; type: physicochemical; settings: buffer, pH 7.9, 2 µM
Method in brief: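 Compounds at 2 μM in 10 mM aqueous ammonium bicarbonate pH 7.9, incubated 30 min at 37 °C. Analysed by UPLC-MS on a C18 column, gradient acetonitrile/water with 0.07% formic acid, at 0.7 mL/min. Residual amount given as % of control; three to four independent experiments.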

[8] = system: Radical scavenging activity; assay: Antioxidant activity assessed as DPPH free radical scavenging activity at 10 uM after 30 mins […] by spectrophotometric analysis; type: functional
[9] = biological target: T5, Prostaglandin G/H synthase 1 (Homo sapiens, UniProt P23219); assay: Inhibition of COX1-mediated PGE2 production in human platelets assessed as residual activity by measuring formation of 12-HHT from arachidonic acid preincubated at 10 uM for 5 mins measured after 5 mins by RP-HPLC analysis relative to control
Method in brief: (§2)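 Washed human platelets, 10⁸/mL in PBS pH 7.4 with 1 mM CaCl2: 5 min compound preincubation at room temperature, then 1 min at 37 °C. Arachidonic acid 5 μM added; 5 min at 37 °C. 12-HHT extracted and measured by RP-HPLC.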

[10] = biological target: T6, Prostaglandin G/H synthase 1 (Ovis aries) (UniProt P05979); assay: Inhibition of purified ovine COX-1 assessed as residual activity by measuring formation of 12-HHT from arachidonic acid preincubated at 10 uM for 5 mins before substrate addition measured after 5 mins by HPLC analysis relative to control
T6 sequence (whole entry): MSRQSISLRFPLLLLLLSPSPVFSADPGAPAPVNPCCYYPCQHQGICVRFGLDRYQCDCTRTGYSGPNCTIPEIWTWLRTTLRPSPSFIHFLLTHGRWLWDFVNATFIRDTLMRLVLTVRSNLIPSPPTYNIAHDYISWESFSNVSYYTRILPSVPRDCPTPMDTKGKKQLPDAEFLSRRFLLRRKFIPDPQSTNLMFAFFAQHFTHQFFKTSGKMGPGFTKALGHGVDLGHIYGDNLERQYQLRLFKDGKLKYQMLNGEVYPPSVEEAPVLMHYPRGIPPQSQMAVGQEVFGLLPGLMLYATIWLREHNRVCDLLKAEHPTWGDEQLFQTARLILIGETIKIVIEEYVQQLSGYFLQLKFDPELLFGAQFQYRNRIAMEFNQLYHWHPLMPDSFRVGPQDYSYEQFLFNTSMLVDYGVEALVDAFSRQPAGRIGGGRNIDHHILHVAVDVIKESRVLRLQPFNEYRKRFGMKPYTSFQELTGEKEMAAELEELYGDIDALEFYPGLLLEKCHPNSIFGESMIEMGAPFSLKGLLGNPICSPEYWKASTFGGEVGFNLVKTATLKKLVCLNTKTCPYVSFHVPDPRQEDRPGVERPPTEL
Method in brief: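 Purified ovine COX-1 (50 units) in 100 mM Tris pH 8 with 5 mM glutathione, 5 μM hemoglobin and 100 μM EDTA. Preincubated 5 min at 4 °C then 1 min at 37 °C. 5 μM arachidonic acid added; 12-HHT extracted after 5 min and measured by HPLC. Residual activity at 10 μM, three independent experiments.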

[11] = biological target: T6, Prostaglandin G/H synthase 1 (Ovis aries); assay: Inhibition of purified ovine COX-1 assessed as residual activity by measuring formation of 12-HHT from arachidonic acid preincubated at 10 uM for 5 mins before substrate addition measured after 5 mins by HPLC analysis relative to control; values are per cent of control
[12] = system: Mus musculus; assay: Antiinflammatory activity in zymosan-induced peritonitis CD1 mouse model assessed as suppression of MPO activity at 1 mg/kg, ip administered 30 mins before challenge measured 4 hrs post zymosan challenge relative to control; type: functional; settings: route intraperitoneal
Method in brief: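 In male CD-1 mice (n = 5−11 per group), dose was given ip in 2% DMSO/saline 30 min before ip zymosan (2 mg/mL, 0.5 mL). Lavage 4 h later. Pelleted exudate cells disrupted; supernatant mixed with 0.167 mg/mL o-dianisidine and 0.0005% H2O2 in PBS, read kinetically by absorbance. U/mL from human neutrophil MPO calibration; % inhibition vs vehicle.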

[13] = system: Mus musculus; assay: Antiinflammatory activity in zymosan-induced peritonitis CD1 mouse model assessed as suppression of LTB4 level at 1 mg/kg, ip administered 30 mins before challenge measured 4 hrs post zymosan challenge relative to control v
[14] = system: Mus musculus; assay: Antiinflammatory activity in zymosan-induced peritonitis CD1 mouse model assessed as suppression of neutrophil infiltration at 1 mg/kg, ip administered 30 mins before challenge measured 4 hrs post zymosan challenge relative to control; type: functional; settings: route intraperitoneal
Method in brief: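 Zymosan peritonitis in male CD-1 mice (n = 5−11): ip dose in 2% DMSO/saline 30 min before ip zymosan. Peritoneal lavage with 3 mL cold PBS at 4 h. Exudate cells counted by light microscopy in a Burker chamber after trypan blue staining; % inhibition vs vehicle.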

[15] = system: PBMC; assay: Cytotoxicity against human PBMCs assessed as cell viability after 24 hrs by MTT assay; type: cell-based
Method in brief: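 Human PBMC (2 × 10⁵/well), 24 h exposure. MTT then 4 h at 37 °C in darkness. Formazan solubilized with 10% SDS in 20 mM HCl; absorbance 550 nm. Viability relative to untreated cells; IC50 derived.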

[16] = system: LNCaP; assay: Cytotoxicity against human LNCAP cells assessed as cell viability after 24 hrs by MTT assay; type: cell-based
Method in brief: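 LNCaP seeded at 10⁴ cells/well and exposed 24 h. MTT added, then 4 h at 37 °C, 5% CO2, dark. Medium removed and formazan dissolved in DMSO; absorbance at 570 nm.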

[17] = biological target: T5, Prostaglandin G/H synthase 1; assay: Inhibition of COX1-mediated […] in human platelets assessed as residual activity by measuring formation of 12-HHT from arachidonic acid preincubated at 10 uM for 5 mins measured after 5 mins by RP-HPLC analysis relative to control; values are per cent of control
[18] = biological target: T5, Prostaglandin G/H synthase 1; assay: Inhibition of COX1-mediated PGE2 production in human platelets assessed as formation of 12-HHT using arachidonic acid as substrate preincubated for 5 mins measured after 5 mins by RP-HPLC analysis; method in brief: as §2

T5 sequence (P23219 whole entry): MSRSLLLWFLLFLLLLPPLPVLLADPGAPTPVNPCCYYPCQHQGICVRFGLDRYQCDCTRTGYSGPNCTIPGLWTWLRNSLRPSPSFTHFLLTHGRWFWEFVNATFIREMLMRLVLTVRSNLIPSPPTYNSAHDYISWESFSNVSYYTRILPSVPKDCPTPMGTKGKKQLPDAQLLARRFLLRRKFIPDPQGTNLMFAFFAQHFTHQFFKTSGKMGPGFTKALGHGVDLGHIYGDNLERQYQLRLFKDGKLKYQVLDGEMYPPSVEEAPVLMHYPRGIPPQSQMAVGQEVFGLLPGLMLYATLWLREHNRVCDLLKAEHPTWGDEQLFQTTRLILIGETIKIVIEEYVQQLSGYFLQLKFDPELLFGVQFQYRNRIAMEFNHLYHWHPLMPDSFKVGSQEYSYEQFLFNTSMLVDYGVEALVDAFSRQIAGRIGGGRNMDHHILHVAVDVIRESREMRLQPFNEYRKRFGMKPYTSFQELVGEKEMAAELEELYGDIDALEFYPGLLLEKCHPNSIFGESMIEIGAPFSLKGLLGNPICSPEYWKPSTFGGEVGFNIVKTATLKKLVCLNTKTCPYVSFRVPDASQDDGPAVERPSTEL

Row | IC50 [3] | residual activity [4] | IC50 [6] | Stability [7] | inhibition [10] | SMILES | Activity [8] | IC50 [15] | IC50 [16] | also measured
1 | – | – | – | – | – | Clc1ccccc1-c1nc2c3ccccc3c3ccccc3c2[nH]1 | – | – | – | IC50 ([1]; read-out: IC50): 0.02 µM; inhibition [2]: Active
2 | 2.8 µM | 75.7% | 80.2 µM | Unstable | inactive | COc1cc(/C=C/C(=O)CC(=O)/C=C/c2cc(CCC(C)C)c(O)c(OC)c2)cc(CCC(C)C)c1O | 64.3% | – | – | Activity [5]: 71.7%; inhibition [9]: inactive
3 | – | – | – | – | – | COc1ccc2c(c1)c(CC(=O)O)c(C)n2C(=O)c1ccc(Cl)cc1 | – | – | – | residual activity [11]: 25%
4 | – | – | – | – | – | CC(C)c1ccc2c(c1)c(SC(C)(C)C)c(CC(C)(C)C(=O)O)n2Cc1ccc(Cl)cc1 | – | – | – | inhibition in vivo at 1 mg/kg [12]: 41%; inhibition in vivo at 1 mg/kg [13]: 63%; inhibition in vivo at 1 mg/kg [14]: 41%
5 | 0.4 µM | 76.4% | 2.9 µM | 87.4% | – | COc1cc(CCC(=O)CC(=O)CCc2cc(CCC(C)C)c(O)c(OC)c2)cc(CCC(C)C)c1O | 71.9% | > 50 µM | > 50 µM | IC50 ([1]; a549): Not Active; residual activity [11]: 82.7%; inhibition [9]: inactive
6 | – | – | – | – | – | O=C1O[C@H]([C@@H](O)CO)C(O)=C1O | 20.4% | – | – | –
7 | 0.6 µM | 67.7% | 8.1 µM | Unstable | inactive | COc1cc(/C=C/C(=O)/C=C/c2cc(F)c(O)c(OC)c2)cc(F)c1O | 80.5% | > 50 µM | 25.1 µM | residual activity [17]: 65.2%; Activity [5]: 58.8%
8 | 0.4 µM | 69.7% | 10 µM | Unstable | inactive | COc1cc(/C=C/C(=O)CC(=O)/C=C/c2cc(F)c(O)c(OC)c2)cc(F)c1O | 61.4% | > 50 µM | > 50 µM | IC50 ([1]; read-out: IC50): 8.7 µM; IC50 [18]: 7.5 µM
